ChEMBL document CHEMBL4813982, “Novel pyrazolo[4,3-d]pyrimidine microtubule targeting agents (MTAs): Synthesis, structure-activity relationship, in vitro and in vivo evaluation as antitumor agents” (Bioorg Med Chem Lett, 2021)
Active and inactive are the calls of the source. No cut-off for these calls is given here.

Tests used:
Tubulin (Homo sapiens) [1] = molecular target: T1, Tubulin (Homo sapiens) (UniProt P68371+Q9H4B7+P0DPH7+P68366+Q13509+Q71U36+P04350+Q3ZCM7+P07437+P68363+Q9BQE3+Q6PEY2+Q13885+Q9BVA1+Q9BUF5); test: Inhibition of [3H]colchicine binding to tubulin (unknown origin) at 5 uM relative to control; assay type: protein-complex assay
Tubulin (Homo sapiens) [2] = molecular target: T1, Tubulin (Homo sapiens); test: Inhibition of [3H]colchicine binding to tubulin (unknown origin) at 0.5 uM relative to control; assay type: protein-complex assay
Tubulin = test: Inhibition of tubulin assembly (unknown origin); assay type: protein-complex assay, Homo sapiens
MCF7 [3] = test: Antiproliferative activity against human MCF7 cells; assay type: functional, cell-based
MCF7 [4] = test: Antiproliferative activity against human MCF7 cells expressing TUBB3; assay type: functional, cell-based
[5] = Resistance ratio of EC50 for antiproliferative activity against human MCF7 cells expressing TUBB3 to EC50 for antiproliferative activity against human MCF7 cells; assay type: functional
Procedure, shortened: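 Resistance ratio: EC50 in MCF-7 cells overexpressing βIII-tubulin divided by EC50 in parental wild-type MCF-7 cells.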

MCF7 [6] = test: Potency index, ratio of EC50 of paclitaxel to EC50 of compound for antiproliferative activity against human MCF7 cells; assay type: functional
MCF7 [7] = test: Potency index, ratio of EC50 of paclitaxel to EC50 of compound for antiproliferative activity against human MCF7 cells expressing TUBB3; assay type: functional
OVCAR-8 [8] = test: Antiproliferative activity against human OVCAR-8 cells; assay type: functional, cell-based
NCI/ADR-RES [9] = test: Antiproliferative activity against human NCI/ADR-RES cells overexpressing Pgp; assay type: functional, cell-based
MCF7 [10] = test: Antitumor activity against human MCF7 cells expressing TUBB3 xenografted in athymic mouse assessed as reduction in tumor growth at 30 mg/kg administered twice in a week; assay type: functional, organism-based
Procedure, shortened: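 βIII-tubulin-overexpressing MCF-7 cells in Matrigel implanted into mammary fat pad #4 of 8-week-old female athymic mice. […] Tumor volumes measured over time and analysed by two-way repeated-measures ANOVA. Body weight change at day 41 analysed by one-way ANOVA. n = 7 control, 8 per treated group.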

[11] = Toxicity in athymic mouse xenografted with human MCF7 cells expressing TUBB3 assessed as effect on body weight at 30 mg/kg administered twice in a week; assay type: organism-based; details: in vivo
Procedure, shortened: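 MCF-7 TUBB3 cells (10^7 in 100 uL Matrigel) implanted into mammary fat pad #4 of 8-week-old female athymic mice. Dosing was 30 mg/kg twice weekly. Body weight was expressed as percent change at day 41 versus starting weight and analysed by one-way ANOVA, n = 8.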

CCRF-CEM = test: Growth inhibition of human CCRF-CEM cells incubated for 48 hrs by sulforhodamine B assay; assay type: functional
HL-60(TB) = test: Growth inhibition of human HL-60(TB) cells incubated for 48 hrs by sulforhodamine B assay; assay type: functional
K562 = test: Growth inhibition of human K562 cells incubated for 48 hrs by sulforhodamine B assay; assay type: functional
MOLT-4 = test: Growth inhibition of human MOLT-4 cells incubated for 48 hrs by sulforhodamine B assay; assay type: functional
RPMI-8226 = test: Growth inhibition of human RPMI-8226 cells incubated for 48 hrs by sulforhodamine B assay; assay type: functional
SR = test: Growth inhibition of human SR cells incubated for 48 hrs by sulforhodamine B assay; assay type: functional
A549 = test: Growth inhibition of human A549 cells incubated for 48 hrs by sulforhodamine B assay; assay type: functional
EKVX = test: Growth inhibition of human EKVX cells incubated for 48 hrs by sulforhodamine B assay; assay type: functional
HOP-62 = test: Growth inhibition of human HOP-62 cells incubated for 48 hrs by sulforhodamine B assay; assay type: functional
HOP-92 = test: Growth inhibition of human HOP-92 cells incubated for 48 hrs by sulforhodamine B assay; assay type: functional
NCI-H226 = test: Growth inhibition of human NCI-H226 cells incubated for 48 hrs by sulforhodamine B assay; assay type: functional
NCI-H23 = test: Growth inhibition of human NCI-H23 cells incubated for 48 hrs by sulforhodamine B assay; assay type: functional
NCI-H322M = test: Growth inhibition of human NCI-H322M cells incubated for 48 hrs by sulforhodamine B assay; assay type: functional
NCI-H460 = test: Growth inhibition of human NCI-H460 cells incubated for 48 hrs by sulforhodamine B assay; assay type: functional
NCI-H522 = test: Growth inhibition of human NCI-H522 cells incubated for 48 hrs by sulforhodamine B assay; assay type: functional
COLO 205 = test: Growth inhibition of human COLO 205 cells incubated for 48 hrs by sulforhodamine B assay; assay type: functional
HCC 2998 = test: Growth inhibition of human HCC 2998 cells incubated for 48 hrs by sulforhodamine B assay; assay type: functional
HCT-116 = test: Growth inhibition of human HCT-116 cells incubated for 48 hrs by sulforhodamine B assay; assay type: functional
HCT-15 = test: Growth inhibition of human HCT-15 cells incubated for 48 hrs by sulforhodamine B assay; assay type: functional
HCT-29 = test: Growth inhibition of […] incubated for 48 hrs by sulforhodamine B assay; assay type: functional
KM12 = test: Growth inhibition of human KM12 cells incubated for 48 hrs by sulforhodamine B assay; assay type: functional
SW-620 = test: Growth inhibition of human SW-620 cells incubated for 48 hrs by sulforhodamine B assay; assay type: functional
SF-268 = test: Growth inhibition of human SF-268 cells incubated for 48 hrs by sulforhodamine B assay; assay type: functional
SF-295 = test: Growth inhibition of human SF-295 cells incubated for 48 hrs by sulforhodamine B assay; assay type: functional
SF-539 = test: Growth inhibition of human SF-539 cells incubated for 48 hrs by sulforhodamine B assay; assay type: functional
SNB-19 = test: Growth inhibition of human SNB-19 cells incubated for 48 hrs by sulforhodamine B assay; assay type: functional
SNB-75 = test: Growth inhibition of human SNB-75 cells incubated for 48 hrs by sulforhodamine B assay; assay type: functional
U-251 = test: Growth inhibition of human U-251 cells incubated for 48 hrs by sulforhodamine B assay; assay type: functional
LOX IMVI = test: Growth inhibition of human LOX IMVI cells incubated for 48 hrs by sulforhodamine B assay; assay type: functional
Malme-3M = test: Growth inhibition of human Malme-3M cells incubated for 48 hrs by sulforhodamine B assay; assay type: functional
M14 = test: Growth inhibition of human M14 cells incubated for 48 hrs by sulforhodamine B assay; assay type: functional
MDA-MB-435 = test: Growth inhibition of human MDA-MB-435 cells incubated for 48 hrs by sulforhodamine B assay; assay type: functional
SK-MEL-2 = test: Growth inhibition of human SK-MEL-2 cells incubated for 48 hrs by sulforhodamine B assay; assay type: functional
SK-MEL-28 = test: Growth inhibition of human SK-MEL-28 cells incubated for 48 hrs by sulforhodamine B assay; assay type: functional
SK-MEL-5 = test: Growth inhibition of human SK-MEL-5 cells incubated for 48 hrs by sulforhodamine B assay; assay type: functional
UACC-257 = test: Growth inhibition of human UACC-257 cells incubated for 48 hrs by sulforhodamine B assay; assay type: functional
UACC-62 = test: Growth inhibition of human UACC-62 cells incubated for 48 hrs by sulforhodamine B assay; assay type: functional
IGROV-1 = test: Growth inhibition of human IGROV-1 cells incubated for 48 hrs by sulforhodamine B assay; assay type: functional
OVCAR-3 = test: Growth inhibition of human OVCAR-3 cells incubated for 48 hrs by sulforhodamine B assay; assay type: functional
OVCAR-4 = test: Growth inhibition of human OVCAR-4 cells incubated for 48 hrs by sulforhodamine B assay; assay type: functional
OVCAR-5 = test: Growth inhibition of human OVCAR-5 cells incubated for 48 hrs by sulforhodamine B assay; assay type: functional
OVCAR-8 [12] = test: Growth inhibition of human OVCAR-8 cells incubated for 48 hrs by sulforhodamine B assay; assay type: functional
NCI/ADR-RES [13] = test: Growth inhibition of human NCI/ADR-RES cells incubated for 48 hrs by sulforhodamine B assay; assay type: functional
SK-OV-3 = test: Growth inhibition of human SK-OV-3 cells incubated for 48 hrs by sulforhodamine B assay; assay type: functional
786-0 = test: Growth inhibition of human 786-0 cells incubated for 48 hrs by sulforhodamine B assay; assay type: functional
A498 = test: Growth inhibition of human A498 cells incubated for 48 hrs by sulforhodamine B assay; assay type: functional
ACHN = test: Growth inhibition of human ACHN cells incubated for 48 hrs by sulforhodamine B assay; assay type: functional
CAKI-1 = test: Growth inhibition of human CAKI-1 cells incubated for 48 hrs by sulforhodamine B assay; assay type: functional
RXF 393 = test: Growth inhibition of human RXF 393 cells incubated for 48 hrs by sulforhodamine B assay; assay type: functional
SN12C = test: Growth inhibition of human SN12C cells incubated for 48 hrs by sulforhodamine B assay; assay type: functional
TK-10 = test: Growth inhibition of human TK-10 cells incubated for 48 hrs by sulforhodamine B assay; assay type: functional
UO-31 = test: Growth inhibition of human UO-31 cells incubated for 48 hrs by sulforhodamine B assay; assay type: functional
PC-3 = test: Growth inhibition of human PC-3 cells incubated for 48 hrs by sulforhodamine B assay; assay type: functional
DU-145 = test: Growth inhibition of human DU-145 cells incubated for 48 hrs by sulforhodamine B assay; assay type: functional
MCF7 [14] = test: Growth inhibition of human MCF7 cells incubated for 48 hrs by sulforhodamine B assay; assay type: functional
MDA-MB-231 = test: Growth inhibition of human MDA-MB-231 cells incubated for 48 hrs by sulforhodamine B assay; assay type: functional
Hs-578T = test: Growth inhibition of human HS-578T cells incubated for 48 hrs by sulforhodamine B assay; assay type: functional
BT-549 = test: Growth inhibition of human BT-549 cells incubated for 48 hrs by sulforhodamine B assay; assay type: functional
T47D = test: Growth inhibition of human T47D cells incubated for 48 hrs by sulforhodamine B assay; assay type: functional
MDA-MB-468 = test: Growth inhibition of human MDA-MB-468 cells incubated for 48 hrs by sulforhodamine B assay; assay type: functional
[15] = Resistance ratio of IC50 for antiproliferative activity against human NCI/ADR-RES cells expressing Pgp to IC50 for antiproliferative activity against human OVCAR-8 cells; assay type: functional
Procedure, shortened: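 Resistance ratio: IC50 in Pgp-overexpressing NCI/ADR-RES cells divided by IC50 in parental OVCAR-8 cells.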

COc1ccc(N(C)c2nc(Cl)nc3cnn(C)c23)cc1
inhibition (Tubulin (Homo sapiens) [1]): 94% | inhibition (Tubulin (Homo sapiens) [2]): 68% | IC50 (Tubulin): 450 nM | EC50 (MCF7 [3]): 2 nM | EC50 (MCF7 [4]): 3.3 nM | Ratio EC50 [5]: 1.1 | Ratio EC50 (MCF7 [6]): 100 | Ratio EC50 (MCF7 [7]): 600 | IC50 (OVCAR-8 [8]): 9 nM | IC50 (NCI/ADR-RES [9]): 5 nM | TGI (MCF7 [10]): Active | Activity [11]: Non-Toxic | GI50 (CCRF-CEM): 9.96 nM | GI50 (HL-60(TB)): 11.2 nM | GI50 (K562): 6.46 nM | GI50 (MOLT-4): 19.9 nM | GI50 (RPMI-8226): 15.3 nM | GI50 (SR): 9.64 nM | GI50 (A549): 12.7 nM | GI50 (EKVX): 15.5 nM | GI50 (HOP-62): 15.4 nM | GI50 (HOP-92): 16 nM | GI50 (NCI-H226): 9.49 nM | GI50 (NCI-H23): 11.9 nM | GI50 (NCI-H322M): 14.1 nM | GI50 (NCI-H460): 4.52 nM | GI50 (NCI-H522): 14.4 nM | GI50 (COLO 205): 9.78 nM | GI50 (HCC 2998): 23.6 nM | GI50 (HCT-116): 9.07 nM | GI50 (HCT-15): 5.14 nM | GI50 (HCT-29): 7.6 nM | GI50 (KM12): 10.8 nM | GI50 (SW-620): 6.67 nM | GI50 (SF-268): 12.2 nM | GI50 (SF-295): 11.4 nM | GI50 (SF-539): 8.76 nM | GI50 (SNB-19): 13.9 nM | GI50 (SNB-75): 10.8 nM | GI50 (U-251): 7.97 nM | GI50 (LOX IMVI): 8.53 nM | GI50 (Malme-3M): 12.1 nM | GI50 (M14): 10.6 nM | GI50 (MDA-MB-435): 3.9 nM | GI50 (SK-MEL-2): 21 nM | GI50 (SK-MEL-28): 17 nM | GI50 (SK-MEL-5): 14.6 nM | GI50 (UACC-257): 22.7 nM | GI50 (UACC-62): 15.9 nM | GI50 (IGROV-1): 13.3 nM | GI50 (OVCAR-3): 6.37 nM | GI50 (OVCAR-4): 12.9 nM | GI50 (OVCAR-5): 11.8 nM | GI50 (OVCAR-8 [12]): 14.7 nM | GI50 (NCI/ADR-RES [13]): 8.24 nM | GI50 (SK-OV-3): 13.9 nM | GI50 (786-0): 13.2 nM | GI50 (A498): 13.4 nM | GI50 (ACHN): 8.4 nM | GI50 (CAKI-1): 15.7 nM | GI50 (RXF 393): 8.75 nM | GI50 (SN12C): 15.8 nM | GI50 (TK-10): 16.3 nM | GI50 (UO-31): 10 nM | GI50 (PC-3): 10.7 nM | GI50 (DU-145): 8.89 nM | GI50 (MCF7 [14]): 10.8 nM | GI50 (MDA-MB-231): 14.3 nM | GI50 (Hs-578T): 11.2 nM | GI50 (BT-549): 24.1 nM | GI50 (T47D): 16.4 nM | GI50 (MDA-MB-468): 9.09 nM | Ratio IC50 [15]: 0.55

COc1ccc(N(C)c2nc(C)nc3c(Cc4ccccc4)c[nH]c23)cc1
IC50 (Tubulin): 21000 nM
